Calls of active or inactive are those of the source.
Key:
[1] = test system: NSCLC; experiment: Inhibition of colony formation in mouse NSCLC cell expressing Kras G12D/+ at 100 nM; assay type: functional, cell-based
Summary of the method: (§1)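 Kras G12D/+;Trp53-/- cells treated with 100 nM GSK343 or GSK669 for 5 d, with or without dox, then replated at 250 or 500 cells per well for colony formation under continued treatment. Cell numbers taken relative to controls; colony size quantified automatically. Three independent experiments.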

[2] = target: Histone-lysine N-methyltransferase EZH2 (Mus musculus) (UniProt Q61188); experiment: Inhibition of Ezh2 in mouse NSCLC cells infected with dox-inducible EZH2 shRNA assessed vinculin expression at 100 nM in presence of […] by immunoblot analysis; assay type: cell-based
Sequence of Histone-lysine N-methyltransferase EZH2 (Mus musculus) (Q61188 whole entry): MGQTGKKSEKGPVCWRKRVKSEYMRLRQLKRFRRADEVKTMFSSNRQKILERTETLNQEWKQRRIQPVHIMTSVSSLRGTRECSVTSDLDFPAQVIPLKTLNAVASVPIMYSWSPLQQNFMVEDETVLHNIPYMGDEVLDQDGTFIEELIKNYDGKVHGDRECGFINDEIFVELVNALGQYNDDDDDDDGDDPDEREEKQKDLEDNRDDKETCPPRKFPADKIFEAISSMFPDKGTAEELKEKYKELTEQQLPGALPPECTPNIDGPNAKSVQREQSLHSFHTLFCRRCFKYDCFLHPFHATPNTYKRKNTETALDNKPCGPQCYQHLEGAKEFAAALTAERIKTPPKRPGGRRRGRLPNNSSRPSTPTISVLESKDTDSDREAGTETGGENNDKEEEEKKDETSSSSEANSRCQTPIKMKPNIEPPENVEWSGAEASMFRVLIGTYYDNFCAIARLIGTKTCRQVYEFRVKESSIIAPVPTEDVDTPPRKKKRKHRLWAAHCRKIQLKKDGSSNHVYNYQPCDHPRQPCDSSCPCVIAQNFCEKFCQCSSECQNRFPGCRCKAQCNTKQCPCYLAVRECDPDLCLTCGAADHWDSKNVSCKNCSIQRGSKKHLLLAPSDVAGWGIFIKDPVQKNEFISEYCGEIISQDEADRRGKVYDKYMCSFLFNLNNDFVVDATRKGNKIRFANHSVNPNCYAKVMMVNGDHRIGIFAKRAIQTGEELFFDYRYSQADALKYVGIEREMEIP

[3] = test system: NSCLC; experiment: Antiproliferative activity in mouse NSCLC cell expressing Kras G12D/+ assessed reduction in cell viability at 100 nM; assay type: functional, cell-based; summary of the method: as §1
[4] = test system: NSCLC; experiment: Induction of cell cycle arrest in mouse NSCLC cell infected with dox-inducible EZH2 shRNA assessed as accumulation of cells at G0/G1 phase at 100 nM in presence of […] by FACS analysis; assay type: functional, cell-based
Summary of the method: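 Kras G12D/+;Trp53-/- cells carrying dox-inducible EZH2 shRNA treated with or without dox and 100 nM GSK343 for 3 d. Cells then pulsed 45 min with 10 uM BrdU and stained with anti-BrdU-FITC and propidium iodide (5 ug/ml) with RNaseA, then analyzed by FACS. Three independent experiments; Student's t test.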

[5] = target: Histone-lysine N-methyltransferase EZH2 (Mus musculus) (UniProt Q61188); experiment: Inhibition of Ezh2 in mouse NSCLC cells at 100 nM in presence of […] by immunoblot analysis; assay type: cell-based
[6] = target: Histone-lysine N-methyltransferase EZH2 (Mus musculus) (UniProt Q61188); experiment: Inhibition of Ezh2 in mouse NSCLC cells expressing Kras G12D/+ assessed down-regulation of H3K27me3 level at 100 nM for 120 hrs by Immunoblot analysis; assay type: cell-based

CCCc1cc(C)[nH]c(=O)c1CNC(=O)c1cc(-c2ccnc(N3CCN(C)CC3)c2)cc2c1cnn2C(C)C
active: inhibition [1] | inhibition [2] | Activity [3] | Activity [4] | inhibition [5] | inhibition [6]
